Data taken from ChEMBL document CHEMBL3046730, “Broad-spectrum antimicrobial activity in vitro of the synthetic peptide D4E1” (J Agric Food Chem, 2001).
Active and inactive are the calls of the source. The rule behind the calls is not given here.

Columns and labels:
Fusarium graminearum = assay: Antifungal activity against Fusarium graminearum SRRC 1042 after 24 to 48 hr; format: functional, organism-based
Method in brief: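 Conidia harvested in 1% PDB (pH 6.0), diluted to 10⁴ conidia/mL, pregerminated 8 h at 30 °C. Germinated conidia exposed to D4E1 in 1% PDB at 30 °C; four aliquots spread on PDA and colonies counted after 24–48 h at 30 °C. Percent mortality vs 0 µM control; IC50 from dose–response fit of two experiments; MIC = complete growth inhibition.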

Berkeleyomyces basicola = assay: Antifungal activity against Thielaviopsis basicola SRRC 1277 after 24 to 48 hr; format: functional, organism-based
Method in brief: (§1)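 Conidia diluted to 10⁴/mL (Fusarium) or 10⁵/mL and germinated 8 h at 30 °C (A. flavus, Fusarium, P. italicum) or overnight at 22 °C. Four 50 µL aliquots spread on PDA, colonies counted after 24–48 h at 30 or 22 °C. Percent mortality vs untreated control fitted by dose–response to give IC50; MIC = complete inhibition; two experiments.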

Fusarium oxysporum = assay: Antifungal activity against Fusarium oxysporum SRRC 187 after 24 to 48 hr; format: functional, organism-based; method in brief: as §1
Rhizoctonia solani [1] = assay: Antifungal activity against Rhizoctonia solani SRRC 1443 after 48 hr by microplate assay; format: functional, organism-based; settings: SRRC 1443, 48 h
Method in brief: (§2)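 Mycelia grown in 1% PDB 48 h at 28 °C, 90 rpm, blended, adjusted to ~10⁵ fragments/mL. Fragments incubated in 24-well plates with peptide at 2–40 µM final in 1% PDB, 2 mL total, 48 h at 90 rpm. MIC recorded as lowest concentration completely inhibiting growth; three replicate experiments.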

Rhizoctonia solani [2] = assay: Antifungal activity against Rhizoctonia solani SRRC 1443 assessed as rough hyphae at 20 uM after 48 hr by microscopic analysis; format: functional, organism-based
Phytophthora cinnamomi = assay: Antifungal activity against Phytophthora cinnamomi after 48 hr by microplate assay; format: functional, organism-based; method in brief: as §2
Cercospora kikuchii = assay: Antifungal activity against Cercospora kikuchii SRRC 1078 after 24 to 48 hr; format: functional, organism-based; method in brief: as §1
Aspergillus flavus [3] = assay: Antifungal activity against Aspergillus flavus 70-GFP assessed as germ tube breakage at 12.5 uM after 8 hr by microscopic analysis relative to control; format: functional, organism-based
Method in brief: (§3)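 A. flavus 70-GFP conidia (10⁶/mL) incubated 8 h at 30 °C with 0–25 µM peptide in 1% PDB. Germ tube and spore morphology examined by GFP fluorescence microscopy (excitation 480 nm, emission 530 nm). Repeated twice.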

Aspergillus flavus [4] = assay: Antifungal activity against Aspergillus flavus 70-GFP assessed as vacuolization in spores at 6 uM after 8 hr by microscopic analysis relative to control; format: functional, organism-based; method in brief: as §3
[5] = tested on: Pseudomonas amygdali pv. tabaci; assay: Antibacterial activity against Pseudomonas syringae pv. tabaci after 24 to 48 hr; format: functional, organism-based
Xanthomonas campestris = assay: Antibacterial activity against Xanthomonas citri subsp. malvacearum race 18 after 24 to 48 hr; format: functional, organism-based, Xanthomonas citri pv. malvacearum
Method in brief: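 X. campestris pv. malvacearum race 18 grown overnight in nutrient broth at 28 °C, 225 rpm, then diluted to 10⁴ CFU/mL. Exposed to D4E1 for 60 min at 28 °C. Four aliquots plated on NB and colonies counted after 24–48 h at 28 °C. Percent mortality vs 0 µM control; IC50 from dose–response curve fit; MIC = complete inhibition; tested twice.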

Phytophthora nicotianae = assay: Antifungal activity against Phytophthora parasitica after 48 hr by microplate assay; format: functional, organism-based; method in brief: as §2
Penicillium italicum = assay: Antifungal activity against Penicillium italicum SRRC 2352 after 24 to 48 hr; format: functional, organism-based; method in brief: as §1
Aspergillus flavus [6] = assay: Antifungal activity against Aspergillus flavus 70-GFP after 24 to 48 hr; format: functional, organism-based
Method in brief: (§4)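 Conidia harvested in 1% PDB (pH 6.0), diluted to 10⁵/mL and germinated before exposure to peptide in 1% PDB. Four 50 µL aliquots plated on PDA and colonies counted after 24–48 h. Percent mortality vs untreated control fitted by dose–response to give IC50; MIC = complete inhibition; each fungus tested at least twice.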

Rhizoctonia solani [7] = assay: Antifungal activity against Rhizoctonia solani SRRC 1443 assessed as jagged hyphae at 20 uM after 48 hr by microscopic analysis; format: functional, organism-based
Alternaria alternata = assay: Antifungal activity against Alternaria alternata SRRC 1107 after 24 to 48 hr; format: functional, organism-based; method in brief: as §4
Rhizoctonia solani [8] = assay: Antifungal activity against Rhizoctonia solani SRRC 1443 assessed as appearance of extracellular material surrounding hyphae at 20 uM after 48 hr by microscopic analysis; format: functional, organism-based
Aspergillus flavus [9] = assay: Antifungal activity against Aspergillus flavus 70-GFP assessed as thick germ tube at 25 uM after 8 hr by microscopic analysis relative to control; format: functional, organism-based; method in brief: as §3
Aspergillus flavus [10] = assay: Antifungal activity against Aspergillus flavus 70-W after 24 to 48 hr; format: functional, organism-based; method in brief: as §1
Aspergillus flavus [11] = assay: Antifungal activity against Aspergillus flavus 70-GFP assessed as reduction in spore germination at 12.5 uM after 8 hr by microscopic analysis relative to control; format: functional, organism-based
Method in brief: (§5)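 Nongerminated A. flavus 70-GFP conidia (10⁶/mL) exposed to 0–25 µM peptide in 1% PDB, 8 h at 30 °C. Proportion of germinating conidia scored; GFP fluorescence microscopy (ex 480, em 530 nm). Experiment repeated twice; one-way ANOVA with Tukey separation.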

[12] = tested on: Globisporangium ultimum var. sporangiiferum; assay: Antifungal activity against Pythium ultimum var. sporangiiferum after 48 hr by microplate assay; format: functional, organism-based; method in brief: as §2
[13] = tested on: Colletotrichum destructivum; assay: Antifungal activity against Colletotrichum destructivum ATCC 42492 after 24 to 48 hr; format: functional, organism-based; method in brief: as §1
Aspergillus flavus [14] = assay: Antifungal activity against Aspergillus flavus 70-GFP assessed as vacuolization in spores at 12.5 uM after 8 hr by microscopic analysis relative to control; format: functional, organism-based; method in brief: as §3
Fusarium verticillioides = assay: Antifungal activity against Fusarium verticillioides SRRC 1082 after 24 to 48 hr; format: functional, organism-based; method in brief: as §1
Verticillium dahliae = assay: Antifungal activity against Verticillium dahliae SRRC 1030 after 24 to 48 hr; format: functional, organism-based; method in brief: as §1
Aspergillus flavus [15] = assay: Antifungal activity against Aspergillus flavus 70-GFP assessed as short germ tube at 25 uM after 8 hr by microscopic analysis relative to control; format: functional, organism-based; method in brief: as §3
Aspergillus flavus [16] = assay: Antifungal activity against Aspergillus flavus 70-GFP assessed as reduction in spore germination at 25 uM after 8 hr by microscopic analysis relative to control; format: functional; parameters: scale not given: the % may be the effect or the level left; method in brief: as §5
Claviceps purpurea = assay: Antifungal activity against Claviceps purpurea SRRC 118 after 24 to 48 hr; format: functional, organism-based; method in brief: as §1
Rhizoctonia solani [17] = assay: Antifungal activity against Rhizoctonia solani SRRC 1443 assessed as thin hyphae at 20 uM after 48 hr by microscopic analysis; format: functional, organism-based

With H-FKLRAKIKVRLRAKIKL-OH the IC50 (Fusarium graminearum) was 2.1 µM, the MIC (Fusarium graminearum) was 25 µM and the IC50 (Berkeleyomyces basicola) was 0.52 µM. It also gave an MIC (Berkeleyomyces basicola) of 6 µM, an IC50 (Fusarium oxysporum) of 2.05 µM and an MIC (Fusarium oxysporum) of 12.5 µM. For the same substance, the MIC (Rhizoctonia solani [1]) was 26.7 µM, the Activity (Rhizoctonia solani [2]) was “Active” and the MIC (Phytophthora cinnamomi) was 4.67 µM. For the same substance, the IC50 (Cercospora kikuchii) was 8.67 µM, the MIC (Cercospora kikuchii) was 25 µM and the Activity (Aspergillus flavus [3]) was “Active”. The Activity (Aspergillus flavus [4]) was “Active”, the IC50 [5] was 0.52 µM and the MIC [5] was 2.25 µM. It also gave an IC50 (Xanthomonas campestris) of 0.19 µM, an MIC (Xanthomonas campestris) of 1.25 µM and an MIC (Phytophthora nicotianae) of 4.67 µM. For the same substance, the IC50 (Penicillium italicum) was 5.92 µM, the MIC (Penicillium italicum) was 25 µM and the IC50 (Aspergillus flavus [6]) was 11 µM. For the same substance, the MIC (Aspergillus flavus [6]) was 25 µM, the Activity (Rhizoctonia solani [7]) was “Active” and the IC50 (Alternaria alternata) was 12.4 µM. The MIC (Alternaria alternata) was 25 µM, the Activity (Rhizoctonia solani [8]) was “Active” and the Activity (Aspergillus flavus [9]) was “Active”. The IC50 (Aspergillus flavus [10]) was 7.75 µM, the MIC (Aspergillus flavus [10]) was 25 µM and the Activity (Aspergillus flavus [11]) was “Active”. The MIC [12] was 13.3 µM, the IC50 [13] was 13 µM and the MIC [13] was 25 µM. For the same substance, the Activity (Aspergillus flavus [14]) was “Active”, the IC50 (Fusarium verticillioides) was 0.88 µM and the MIC (Fusarium verticillioides) was 12.5 µM. For the same substance, the IC50 (Verticillium dahliae) was 0.6 µM, the MIC (Verticillium dahliae) was 5.25 µM and the Activity (Aspergillus flavus [15]) was “Active”. It also gave an Activity (Aspergillus flavus [16]) of over 75%, an IC50 (Claviceps purpurea) of 1.6 µM and an MIC (Claviceps purpurea) of 20 µM. The Activity (Rhizoctonia solani [17]) was “Active”.
